Here are results for two compounds from ChEMBL document CHEMBL4825663 (J Med Chem, 2021).

Series [1] is described as follows: Oral bioavailability in Sprague-Dawley rat at 10 mg/kg measured upto 48 hrs by LC-MS/MS analysis. The series is classed as ADME, organism-based. The following applies: in vivo. Put shortly:
(§1)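 Plasma pharmacokinetics in male Sprague-Dawley rats and male Beagle dogs (n = 3 per species), each given a single dose by IV at 3 mg/kg and by PO at 10 mg/kg. Cmax, Tmax, T1/2 and AUClast were derived for each route. F (%) was calculated from the PO and IV AUClast.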

A short description of series [2]: Toxicity in Beagle dog assessed as histiocytosis in lymph nodes at >= 100 mg/kg, po and measured after 13 weeks. The series is classed as organism-based, Canis lupus familiaris. The following applies: in vivo, 2184 h.
A short description of series [3]: Drug distribution in Beagle dog brain. In kind it is ADME, tissue-based, Canis lupus familiaris. As to conditions: in vivo.
Series [4] can be described thus: Tmax in Sprague-Dawley rat at 10 mg/kg, po measured upto 48 hrs by LC-MS/MS analysis. As to conditions: in vivo.
Series [5] is described as follows: Cmax in human upto 360 mg, po administered as repeated dose for 5 consecutive days. In kind it is ADME, organism-based. On the set-up: route oral, dose <=360. The following applies: in vivo.
Series [6] concerns the target ATP-dependent translocase ABCB1 (Homo sapiens, UniProt P08183). Kind of series: Inhibition of paclitaxel stimulated- P-gp ATPase activity (unknown origin).
Series [7] is described as follows: AUClast in Sprague-Dawley rat at 3 mg/kg, iv measured upto 48 hrs by LC-MS/MS analysis. The series is classed as ADME, organism-based. Further details: route intravenous, dose 3 mg/kg, time <=48. As to conditions: in vivo. Put shortly:
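Single dose in male Sprague-Dawley rats and male Beagle dogs (n = 3 per species), given 3 mg/kg IV or 10 mg/kg PO. Plasma was sampled to derive Cmax, Tmax, T1/2 and AUClast by each route. Oral bioavailability (F) was calculated from the PO and IV AUClast.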

Series [8] is described as follows: Half life in Beagle dog at 3 mg/kg, iv measured upto 48 hrs by LC-MS/MS analysis. In kind it is ADME, organism-based, Canis lupus familiaris. As to conditions: in vivo. Put shortly: as §1
A short description of series [9]: Drug distribution in Sprague-Dawley rat spinal cord. As to conditions: in vivo. In kind it is ADME, tissue-based.
Series [10] has as its target T1, Multidrug and toxin extrusion protein 1 (Homo sapiens, UniProt Q96FL8).
T1 sequence (Q96FL8 whole entry): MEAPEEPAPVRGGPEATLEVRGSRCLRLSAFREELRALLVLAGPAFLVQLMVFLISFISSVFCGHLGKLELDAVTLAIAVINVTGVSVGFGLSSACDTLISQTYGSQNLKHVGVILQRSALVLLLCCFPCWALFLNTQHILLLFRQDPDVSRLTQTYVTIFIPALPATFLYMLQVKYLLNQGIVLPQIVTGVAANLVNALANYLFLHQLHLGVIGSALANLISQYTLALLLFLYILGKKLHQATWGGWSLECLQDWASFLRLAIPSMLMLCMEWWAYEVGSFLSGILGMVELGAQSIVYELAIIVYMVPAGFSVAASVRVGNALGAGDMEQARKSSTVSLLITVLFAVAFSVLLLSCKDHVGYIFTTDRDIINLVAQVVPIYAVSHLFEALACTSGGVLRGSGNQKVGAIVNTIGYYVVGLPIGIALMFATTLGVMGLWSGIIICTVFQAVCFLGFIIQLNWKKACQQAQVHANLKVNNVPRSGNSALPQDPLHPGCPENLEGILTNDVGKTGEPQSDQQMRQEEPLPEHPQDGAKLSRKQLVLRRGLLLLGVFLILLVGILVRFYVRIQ
Kind of series: Inhibition of human MATE1 assessed as reduction in intracellular probe substrate accumulation upto 100 uM by microplate scintillation counter analysis relative to control. The series is classed as cell-based. The method, boiled down: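 Cellular uptake-inhibition assays used Chinese hamster ovary, HEK293 or MDCKII cells stably expressing the respective human SLC transporter, run alongside the corresponding control cells. Inhibitor was tested at concentrations up to 100 μM.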

The target in the next series is Cytochrome P450 3A5 (Homo sapiens, UniProt P20815). Kind of series: Drug metabolism assessed as human CYP3A5-mediated metabolism. The series is classed as ADME. As to conditions: recombinant enzyme.
Series [11] deals with MDA-MB-231. Kind of series: Antitumor activity against human MDA-MB-231 cells xenografted in athymic nude mouse assessed as reduction in median number of days for tumor to reach two tumor mass doubling at 30 mg/kg, po administered every other day for 4 doses in presence of 12 mg/kg encequidar and monitored for 70 to 82 days (reference value: 13.1 day). The series is classed as functional. The following applies: time 70-82 day. On the technique in general: A xenograft is tissue or cells of one species grown in another, often human tumour cells in immunodeficient mice.

Series [12] is described as follows: Drug distribution in BALB/c mouse liver at 20 mg/kg, po measured upto 24 hrs in presence of 10 mg/kg encequidar by LC-MS/MS analysis. In kind it is ADME, organism-based. The following applies: in vivo.
A further series in a line: in vivo. As to conditions: Sprague-Dawley, rat, po, 20 mg/kg.
The test system of series [13] is MDA-MB-231. Kind of series: Antitumor activity against human MDA-MB-231 cells xenografted in athymic nude mouse assessed as reduction in tumor growth at 30 mg/kg, po administered every other day for 4 doses in presence 12 mg/kg encequidar and monitored for 70 to 82 days. As to conditions: time 70-82 day. In kind it is functional, organism-based.
The nature of series [14]: Drug absorption in fed Sprague-Dawley rat at 20 mg/kg, po measured upto 24 hrs in presence of 10 mg/kg encequidar by LC-MS/MS analysis. In kind it is ADME, organism-based. As to conditions: in vivo.
The nature of series [15]: Tmax in Sprague-Dawley rat at 6 mg/kg, iv measured upto 24 hrs by LC-MS/MS analysis. The series is classed as ADME, organism-based. As to conditions: in vivo.
Series [16] in a line: Drug metabolism in dog plasma assessed as metabolic ratio of 6alpha-hydroxypaclitaxel at 6 mg/kg, po in presence of 3 mg/kg encequidar. The series is classed as ADME, organism-based, Canis lupus familiaris. The following applies: in vivo.
In a further series the test system is NCI-H460. Kind of series: Antitumor activity against human NCI-H460 cells xenografted in athymic nude mouse assessed as median tumor growth delay at 30 mg/kg, po administered every other day for 4 doses in presence of 12 mg/kg encequidar and monitored for 48 days. In kind it is functional. As to conditions: time 48 day. The method, boiled down: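 Female athymic NCr-nu mice carried subcutaneous NCI-H460 xenografts. […] Tumor weights and body weights were followed for 48 days after implantation. Read-out was median tumor growth delay.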

The nature of series [17]: Drug distribution in Sprague-Dawley rat intestine at 20 mg/kg, po measured upto 168 hrs in presence of 10 mg/kg encequidar by LC-MS/MS analysis. In kind it is ADME, organism-based. The following applies: in vivo.
The nature of series [18]: Toxicity in athymic nude mouse xenografted with human NCI-H460 cells assessed as reduction in body weight at 30 to 50 mg/kg, po administered every other day for 4 doses in presence of 12 to 20 mg/kg encequidar and monitored for 48 days. In kind it is organism-based. The following applies: in vivo, 1152 h, dose 30-50 mg/kg, time 48 day.
Series [19] is described as follows: Half life in Sprague-Dawley rat at 6 mg/kg, iv measured upto 24 hrs by LC-MS/MS analysis. The following applies: in vivo.
Series [20] can be described thus: Tmax in Sprague-Dawley rat at 20 mg/kg, po measured upto 24 hrs in presence of 10 mg/kg encequidar by LC-MS/MS analysis. In kind it is ADME, organism-based. The following applies: in vivo.
For series [21], the system named is MDA-MB-231. Kind of series: Antitumor activity against human MDA-MB-231 cells xenografted in athymic nude mouse assessed as reduction in median number of days for tumor to reach two tumor mass doubling at 18 mg/kg, iv administered every other day for 4 doses and monitored for 70 to 82 days (reference value: 13.1 day). As to conditions: time 70-82 day. In kind it is functional.

Series [22] can be described thus: Drug distribution in BALB/c mouse kidney at 20 mg/kg, po measured upto 24 hrs in presence of 10 mg/kg encequidar by LC-MS/MS analysis. The series is classed as ADME, organism-based. The following applies: in vivo.

pIC50: −log10 of the molar value. Activity calls are given as the source filed them. Bounds are passed on as bounds.

Cytochrome P450 3A5, sequence (P20815 whole entry): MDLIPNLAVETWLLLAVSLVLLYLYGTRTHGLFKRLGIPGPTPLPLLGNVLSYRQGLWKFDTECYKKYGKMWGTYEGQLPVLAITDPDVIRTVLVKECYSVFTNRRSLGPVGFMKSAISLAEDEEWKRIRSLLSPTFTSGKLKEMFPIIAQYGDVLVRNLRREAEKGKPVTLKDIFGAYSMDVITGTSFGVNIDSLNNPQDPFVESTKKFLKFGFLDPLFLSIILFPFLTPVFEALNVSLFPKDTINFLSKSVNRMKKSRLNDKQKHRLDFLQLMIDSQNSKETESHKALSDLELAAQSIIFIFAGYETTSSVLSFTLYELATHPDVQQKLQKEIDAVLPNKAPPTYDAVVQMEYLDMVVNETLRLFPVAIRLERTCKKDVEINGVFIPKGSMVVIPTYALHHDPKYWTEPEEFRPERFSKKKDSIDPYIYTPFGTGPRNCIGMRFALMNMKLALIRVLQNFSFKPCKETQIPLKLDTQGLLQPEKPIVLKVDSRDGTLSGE
ATP-dependent translocase ABCB1, sequence (P08183 whole entry): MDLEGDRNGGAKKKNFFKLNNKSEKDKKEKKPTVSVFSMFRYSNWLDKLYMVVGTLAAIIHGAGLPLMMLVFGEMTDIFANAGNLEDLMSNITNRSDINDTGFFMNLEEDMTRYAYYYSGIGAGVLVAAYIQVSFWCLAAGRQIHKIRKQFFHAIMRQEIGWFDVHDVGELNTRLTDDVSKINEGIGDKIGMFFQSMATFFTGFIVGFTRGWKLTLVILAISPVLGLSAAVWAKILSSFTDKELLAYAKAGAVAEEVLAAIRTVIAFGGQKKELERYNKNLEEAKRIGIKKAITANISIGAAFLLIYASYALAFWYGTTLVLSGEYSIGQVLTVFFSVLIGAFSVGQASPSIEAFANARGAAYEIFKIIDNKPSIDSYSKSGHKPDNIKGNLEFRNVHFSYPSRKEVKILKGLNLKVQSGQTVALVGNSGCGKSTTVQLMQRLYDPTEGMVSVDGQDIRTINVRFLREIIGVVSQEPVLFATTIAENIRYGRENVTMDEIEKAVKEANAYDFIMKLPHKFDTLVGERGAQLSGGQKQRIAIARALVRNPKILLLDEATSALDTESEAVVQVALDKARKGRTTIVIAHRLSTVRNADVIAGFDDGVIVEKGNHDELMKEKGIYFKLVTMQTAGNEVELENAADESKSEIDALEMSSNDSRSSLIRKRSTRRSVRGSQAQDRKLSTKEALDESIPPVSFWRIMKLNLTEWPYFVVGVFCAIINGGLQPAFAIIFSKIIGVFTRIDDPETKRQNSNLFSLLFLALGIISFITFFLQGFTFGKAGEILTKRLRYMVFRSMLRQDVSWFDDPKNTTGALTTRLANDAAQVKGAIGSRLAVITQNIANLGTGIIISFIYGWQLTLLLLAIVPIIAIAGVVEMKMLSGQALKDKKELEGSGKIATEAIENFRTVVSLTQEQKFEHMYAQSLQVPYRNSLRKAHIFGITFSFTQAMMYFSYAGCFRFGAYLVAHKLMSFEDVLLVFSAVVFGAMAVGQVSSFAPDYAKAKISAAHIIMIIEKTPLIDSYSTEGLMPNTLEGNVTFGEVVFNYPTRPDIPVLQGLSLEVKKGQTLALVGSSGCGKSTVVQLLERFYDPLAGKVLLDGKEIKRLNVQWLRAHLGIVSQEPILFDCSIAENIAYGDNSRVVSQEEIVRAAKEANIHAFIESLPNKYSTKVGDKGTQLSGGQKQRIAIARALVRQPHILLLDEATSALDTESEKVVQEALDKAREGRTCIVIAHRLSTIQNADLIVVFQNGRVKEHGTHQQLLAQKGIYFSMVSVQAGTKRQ

Take `COc1cc2c(cc1OC)CN(CCc1ccc(-n3nnc(-c4cc(OC)c(OC)cc4NC(=O)c4cc(=O)c5ccccc5o4)n3)cc1)CC2`: the bioavailability – broadly, the share of a dose that reaches the circulation, judged against a reference dose that is usually intravenous – in [1] was found to be 6.25%. In addition, in series [2], the Activity result is “Toxic”. Moreover, the Drug uptake entry in series [3] and in series [9] was “Not Active” each time. The Tmax – broadly, the time at which the peak concentration occurs – in series [4] came to 8 h. The maximum concentration (Cmax) – broadly, the maximum level reached in the sampled fluid or tissue – in series [5] is 22.5 ng/mL. Besides, the negative-log IC50 (pIC50) (in general, −log10 of the IC50, conventionally taken in molar units) in series [6] is 9.22. Besides, the AUC(0-t) (usually exposure summed from dosing to a finite time, without extrapolation to infinity) at 48 h in series [7] was 619 ng·h/mL. For the same compound, the half-life (as a rule, the time needed for the level to fall by half in the phase considered) in [8] is 16.9 h. In addition, in series [10], the “inhibition (INH)” value was < 50%. Besides, the Drug metabolism entry on Cytochrome P450 3A5 is on record as “Metabolite_Detected”.
As to `CC(=O)O[C@H]1C(=O)[C@@]2(C)[C@H]([C@H](OC(=O)c3ccccc3)[C@]3(O)C[C@H](OC(=O)[C@H](O)[C@@H](NC(=O)c4ccccc4)c4ccccc4)C(C)=C1C3(C)C)[C@]1(OC(C)=O)CO[C@@H]1C[C@@H]2O` [PACLITAXEL], the Time is >69 days with MDA-MB-231 [11], 9.9 days in the series on NCI-H460 and >69 days in the series on MDA-MB-231 [21]. Besides, the Drug uptake entry in series [12], in series [17] and in series [22] was “Active” in each case. The half-life at 24 h in “in vivo” was 6.8 h; in series [19], 7.7 h. Besides, in the series on MDA-MB-231 [13], the outcome was Active. The Drug absorption result in [14] is listed as “Not Active”. The figures for the Tmax in [15] and in [20] were 4.8 min and 1 h, respectively. For the same compound, the Ratio in [16] came to 0.76. Moreover, the Activity entry in series [18] is listed as “Toxic”.
